Screens deposited in PubChem by Sanford-Burnham Center for Chemical Genomics.
DNMT1 block: blocks human DNA methyltransferase DNMT1 | AID 588458 | P26358 | hit rate 0.83% among 360,000 | inhibition (reported as % activation of signal), % at 10 µM | DNMT1 molecular beacon, Hinp1I cleavage, fluorescence; in the data active means inhibition above about 50%
STEP block: inhibitors of human striatal-enriched phosphatase STEP; AID 588621; inhibition, % at 20 µM; recombinant STEP, OMFP fluorogenic substrate, fluorescence; hit rate 0.25% among 360,000;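 active means inhibition at 20 µM, scaled per plate between control wells, above about 37%, limit read from the data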
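System: isolated STEP enzyme; schedule: 20 min enzyme reaction at room temperature, protected from light; medium: Bis-Tris buffer pH 6.0, 2.5 mM DTT, 0.005% Tween 20; signal: fluorescence, 480/540 nm; dosing: single compound dose of 20 µM, 1% DMSO final; also added: OMFP substrate, 25 µM final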
SUMO1-SIM PPI: alters human SUMO1 binding to SIM partners; SUMO1 binding to a labelled peptide, TR-FRET, 1 h; inhibition, % at 20 µM; hit rate 0.33% among 360,000; in the data active means inhibition above about 37%
Target sequence (P63165 whole entry, looked up): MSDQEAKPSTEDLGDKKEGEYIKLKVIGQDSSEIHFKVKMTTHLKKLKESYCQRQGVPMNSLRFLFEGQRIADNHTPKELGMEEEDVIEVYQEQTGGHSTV
LMPTP block: blocks human LMPTP phosphatase; AID 651560; hit rate 0.22% among 360,000; recombinant LMPTP-A, OMFP fluorogenic substrate, fluorescence intensity; inhibition, % at 20 µM;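 active means compounds that cut the enzyme signal by at least half of the control window in the single-dose screen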
Target sequence (P24666 whole entry, looked up): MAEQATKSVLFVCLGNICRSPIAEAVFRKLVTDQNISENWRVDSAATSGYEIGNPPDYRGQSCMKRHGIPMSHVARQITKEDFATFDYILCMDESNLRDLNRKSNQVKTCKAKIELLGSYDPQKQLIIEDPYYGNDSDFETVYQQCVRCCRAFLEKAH
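Test system – LMPTP-A phosphatase enzyme · Quantity – 0.625 nM LMPTP-A final · Reagent – OMFP substrate, 400 µM final · Dosing – one test concentration per compound, 20 µM, with 3% DMSO overall · Timing – 50 min enzyme reaction at room temperature, protected from light · Detection – fluorescence intensity · Controls – substrate-only low control, DMSO enzyme-plus-substrate high control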
Scp-1 inhibitor: inhibitors of human Scp-1 phosphatase; Q9GZU7; Recombinant Scp1, phosphopeptide, malachite green phosphate absorbance; inhibition, % at 20 µM; hit rate 0.88% among 340,000; AID 493091;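 active means inhibition above about 50% at 20 µM, limit read from the data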
Target sequence (Q9GZU7 76-261 limits assumed): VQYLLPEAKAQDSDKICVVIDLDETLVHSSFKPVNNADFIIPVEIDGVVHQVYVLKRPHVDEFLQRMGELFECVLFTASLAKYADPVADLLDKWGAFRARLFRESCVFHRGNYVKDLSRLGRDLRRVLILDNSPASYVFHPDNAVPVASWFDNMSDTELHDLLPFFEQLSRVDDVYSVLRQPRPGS
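Times: enzyme reaction 45 min at room temperature, colour 5 min, stabilisation 30 min. Material: SCP-1 catalytic fragment, aa 76-261. Medium: Acidic Tris acetate buffer with magnesium and detergent. Signal: colorimetric free-phosphate detection, absorbance 630 nm. Read-out basis: % inhibition of SCP-1 phosphate liberation. Reagent: Phosphorylated 17-residue peptide substrate.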
Scp1 confirm: confirmation of human Scp-1 phosphatase inhibitors; recombinant SCP-1 catalytic domain, phosphate release, malachite green absorbance; hit rate 61% among 2,500; inhibition, % at 20 µM; shares compounds with Scp-1 inhibitor
MG interference: interferes with malachite green readout, flagging false Scp-1 hits; shares compounds with Scp-1 inhibitor; Colorimetric interference counterscreen, malachite green absorbance 630 nm; apparent inhibition (interference), % at 20 µM; 2,500 tested, under 10 active;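 further: compounds added after enzyme reaction finished so only phosphate colour detection is probed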
Scp1 DSF: binds human Scp-1, shifting its melting temperature; shares compounds with Scp-1 inhibitor; Recombinant SCP1, Sypro Orange thermal shift Tm; thermal shift relative to vanadate control, % at 40 µM; hit rate 25% among 1,500; AID 540329;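 active means substances whose mean melting-temperature shift, as a percentage of the reference inhibitor's shift, reaches about 5.3%, limit read from the data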
Each line names hits and unclear results; the compound was inactive in the other large screens (follow-up assays come after a bar, where shown). An excerpt weighted towards active compounds, which were near 1.8% of everything screened.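 How the source made its calls, unless noted: active means inhibition of at least 30% at 20 µM; inactive means the rest.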

O=C(CCN1C(=O)C2C3C=CC(C3)C2C1=O)NCc1cccnc1 (configuration not stated)	Scp-1 inhibitor 60 | Scp1 confirm inactive | MG interference inactive
CN(Cc1ccccc1)C(=O)c1ncn(C)c1C(=O)N(C)Cc1ccccc1	Scp-1 inhibitor 93.4 | Scp1 confirm 84.6 | MG interference inactive | Scp1 DSF inactive
CC(C)(C)c1ccc(OCCNCc2ccccc2)cc1	none
COc1ccc(CCC(=O)O)c(O)c1	Scp-1 inhibitor 52.6 | Scp1 confirm 45.6 | MG interference inactive | Scp1 DSF inactive
O=C(N/N=C/c1ccco1)C1CC1	none
COc1ccc(C2CCCN2CC(O)COc2ccccc2C(C)C)cc1 (configuration not stated)	Scp-1 inhibitor 61 | Scp1 confirm inactive | MG interference inactive
Cc1cccnc1CNC(=O)C1(C)CCCN1CC(C)C (configuration not stated)	none (no result: Scp-1 inhibitor)
NC(=O)c1ccsc1NC(=O)c1ccc([N+](=O)[O-])o1	none
O=C(N/N=C/C(Cl)=C/c1ccc([N+](=O)[O-])cc1)C(=O)Nc1ccc(C(=O)O)cc1	Scp-1 inhibitor 85.4 | Scp1 confirm 62.3 | MG interference inactive | Scp1 DSF inactive
O=C(COc1ncnc2cc(Cl)ccc12)c1ccccc1	none
CCCn1nc(NC(=O)COC)c2cc3cc(C)ccc3nc21	Scp-1 inhibitor 62.2 | Scp1 confirm inactive | MG interference inactive
Cc1ccc(S(=O)(=O)c2c(N)n(CCCN(C)C)c3nc4ccccc4nc23)cc1	none
O=[N+]([O-])c1ccc(-c2nc(Nc3cccc(O)c3)c3ccccc3n2)cc1	none
O=C(NCCc1ccccc1F)C1CCC(=O)N(Cc2ccccc2F)C1 (configuration not stated)	none
Cc1nc(N2CCCCC2)c2sc(=S)n(C)c2n1	none
O=C(NCc1ccco1)C1Cc2ccccc2CN1C(=O)c1ccco1 (configuration not stated)	none
C=CC[N+](C)(C)CCCNC(=O)/C=N/O	Scp-1 inhibitor 56 | Scp1 confirm inactive | MG interference inactive
FC(F)(F)c1ccccc1Cc1c(-c2cccc(Br)c2)nc2ccc(Cl)cn12	none (no result: Scp-1 inhibitor)
Cc1ccc(/C(O)=C2\C(=O)C(=O)N(CCCN3CCOCC3)C2c2ccccc2F)cc1 (configuration not stated)	none (no result: Scp-1 inhibitor)
C/C(=N\NS(=O)(=O)c1ccc(C)c([N+](=O)[O-])c1)c1cc2ccccc2o1	none
COc1ccc(-n2c(C)cc(/C=C/c3nc(O)c([N+](=O)[O-])c(=O)[nH]3)c2C)cc1	Scp-1 inhibitor 66 | Scp1 confirm 59 | MG interference inactive | Scp1 DSF inactive
Fc1ccc(CSc2nc3ncc(Br)cc3[nH]2)cc1	Scp-1 inhibitor 59 | Scp1 confirm 70 | MG interference inactive | Scp1 DSF inactive
O=C(CN1C(=O)NC2(CCCCC2)C1=O)NCC(=O)Nc1ccc(F)c(F)c1	none | Scp1 confirm inactive | MG interference inactive
CC1(C)CC[C@]2(C(=O)O)CC[C@]3(C)C(=CCC4[C@@]5(C)CC[C@H](O)C(C)(C)C5CC[C@]43C)C2C1 (some centres not stated)	DNMT1 block 78, Scp-1 inhibitor 56 (no result: STEP block) | Scp1 confirm inactive | MG interference inactive
O=[N+]([O-])c1cccc(-c2c(-c3ccccc3)ncc3cc(F)ccc23)c1	none
O=C(O)CC1(CC(=O)Nc2cc(F)ccc2Cl)CCCCC1	none
COc1ccc(-c2csc(C(C)(O)c3ccccc3)n2)cn1 (configuration not stated)	none (no result: Scp-1 inhibitor)
N#Cc1cnn(Cc2ccc(Cl)cc2)c1N	none
O=C(Oc1ccccc1C(=O)N1CCOCC1)c1ccc(F)cc1	Scp-1 inhibitor 96.9 | Scp1 confirm inactive | MG interference inactive
COc1ccc(OC)c(-c2csc3nnc(SCC(=O)Nc4ccc(NC(C)=O)cc4)n23)c1	none
Nn1c(SCC(=O)Nc2ccc3c(c2)OCCO3)nnc1C(F)(F)F	Scp-1 inhibitor 100 | Scp1 confirm inactive | MG interference inactive
O=C(O)CC(Sc1n[nH]c(=S)s1)C(=O)O (configuration not stated)	Scp-1 inhibitor 79 | Scp1 confirm 36 | MG interference inactive | Scp1 DSF inactive
O=C1/C(=C\c2ccco2)SC(=S)N1c1ccc(O)cc1	none
CCc1cccc(NC(=O)CCCCCC2NC(=O)NC2C)c1 (configuration not stated)	none | Scp1 confirm inactive | MG interference inactive
O=C(Nc1ccc(S(=O)(=O)NC2=NCCCCC2)cc1)c1cccc(S(=O)(=O)N2CCOCC2)c1	LMPTP block 57, Scp-1 inhibitor 50 | Scp1 confirm inactive | MG interference inactive
COc1ccccc1NC(=O)Cn1c(O)c(N=NC(=O)c2ccccc2O)c2ccccc21	STEP block 55, LMPTP block 60, Scp-1 inhibitor 94 | Scp1 confirm 90 | MG interference inactive | Scp1 DSF inactive
COc1ccc2cc(C(=O)Nc3ccc(S(N)(=O)=O)cc3)sc(=O)c2c1OC	Scp-1 inhibitor 73 | Scp1 confirm 38 | MG interference inactive | Scp1 DSF inactive
CCC(=O)N1CCN(c2cc3c(cc2F)c(=O)c(C(=O)O)cn3CC)CC1	none
Cc1cccc(NC(=O)CSCC(=O)Nc2ccccc2N2CCCC2)c1	none
CC(=O)Nc1ccc(S(=O)(=O)NCCc2cn3nc(C)c(C)nc3n2)cc1	none
Cc1sc(NC(=O)Cn2nc(C(F)(F)F)cc2C)c(C(=O)OC(C)C)c1C	Scp-1 inhibitor 63.5 | Scp1 confirm inactive | MG interference inactive
Cc1ccc(/C=C2/SC(=Nc3ccc(F)cc3)NC2=O)s1	none
COc1ccc2c(COC(=O)CC3Sc4ccccc4NC3=O)cc(=O)oc2c1 (configuration not stated)	none
CC(=O)Nc1cccc(-c2nnc(-c3ccc(C)cc3)o2)c1	none
CC(=O)c1c(C)[nH]c(C(=O)CN(C)CC(=O)Nc2ccccc2Cl)c1C	none
O=[N+]([O-])c1cccn2cc(-c3ccc(Br)cc3)nc12	STEP block 56, Scp-1 inhibitor 107 | Scp1 confirm 86 | MG interference inactive | Scp1 DSF 8.2
